In ChEMBL document CHEMBL1143721, “Bioactive polyketides from Peperomia duclouxii” (J Nat Prod, 2007):
Values after ≈ are worked out from the molar mass of the structure shown.

How the values were obtained:
WI-38 = assay: Growth inhibition of WI38 cells; type: functional, cell-based; settings: Homo sapiens
A549 [1] = assay: Inhibition of TNF-alpha-stimulated ICAM1 expression in human A549 cells; type: functional, cell-based
Procedure, shortened: (§1)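 A549 human lung carcinoma cells grown in RPMI 1640 with heat-inactivated 10% FBS, penicillin G and streptomycin. ICAM-1 induced with recombinant IL-1α or TNF-α. Cell-surface ICAM-1 detected with mouse anti-human ICAM-1 antibody C167 and peroxidase-conjugated goat anti-mouse IgG. Viability checked in parallel by MTT assay.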

HepG2 = assay: Growth inhibition of HepG2 cells; type: functional, cell-based; settings: Homo sapiens
Procedure, shortened: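 HepG2 cells kept in D-MEM with 10% FBS and 80 µg/mL kanamycin. Growth inhibition measured, IC50 taken as the concentration giving 50% growth inhibition, reported in µg/mL.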

WI-38 VA13 = assay: Growth inhibition of VA13 cells; type: functional, cell-based; settings: Homo sapiens
Procedure, shortened: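 VA-13 malignant lung tumor cells kept in RITC 80-7 medium with 10% FBS and 80 µg/mL kanamycin. Growth inhibition measured, IC50 taken as the concentration giving 50% growth inhibition, reported in µg/mL.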

A549 [2] = assay: Inhibition of IL-1-alpha-stimulated ICAM1 expression in human A549 cells; type: functional, cell-based; procedure, shortened: as §1
MDR [3] = assay: Effect on calcein accumulation in MDR 2780AD cells at 0.25 ug/mL relative to control; type: functional, Homo sapiens
Procedure, shortened: (§2)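 Multidrug-resistant human ovarian cancer 2780AD (AD10) cells grown in RPMI-1640 with 10% FBS and 80 µg/mL kanamycin. Cells are exposed to test agent at 0.25, 2.5 and 25 µg/mL. Calcein formed from calcein AM by endogenous esterase is read as fluorescence per well, mean of triplicates. Results are given as % of untreated control, or relative to verapamil at the same concentration.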

MDR [4] = assay: Effect on calcein accumulation in MDR 2780AD cells at 25 ug/mL relative to control; type: functional, Homo sapiens; procedure, shortened: as §2
MDR [5] = assay: Effect on calcein accumulation in MDR 2780AD cells at 2.5 ug/mL relative to control; type: functional, Homo sapiens; procedure, shortened: as §2
MDR [6] = assay: Effect on calcein accumulation in MDR 2780AD cells at 2.5 ug/mL relative to verapamil; type: functional, Homo sapiens; procedure, shortened: as §2
MDR [7] = assay: Effect on calcein accumulation in MDR 2780AD cells at 25 ug/mL relative to verapamil; type: functional, Homo sapiens; procedure, shortened: as §2
MDR [8] = assay: Effect on calcein accumulation in MDR 2780AD cells at 0.25 ug/mL relative to verapamil; type: functional, Homo sapiens; procedure, shortened: as §2

Row | IC50 (A549 [1]) | IC50 (HepG2) | IC50 (A549 [2]) | Compound | IC50 (WI-38) | IC50 (WI-38 VA13) | other results
1 | 33.5 µg/mL (≈ 70.9 µM) | 7.4 µg/mL (≈ 15.7 µM) | 51.4 µg/mL (≈ 109 µM) | O=C(CCCCCCCCCCCCCCc1ccc2c(c1)OCO2)C1=C(O)CCC(O)C1=O (stereo not given) [SURINONE A] | 8.6 µg/mL (≈ 18.2 µM) | 4.4 µg/mL (≈ 9.31 µM) | –
2 | 27.2 µg/mL (≈ 61.2 µM) | – | 43.3 µg/mL (≈ 97.4 µM) | O=C(CCCCCCCCCCCCc1ccc2c(c1)OCO2)C1=C(O)CCC(O)C1=O (stereo not given) | – | – | –
3 | 22.9 µg/mL (≈ 57.2 µM) | 9.2 µg/mL (≈ 23 µM) | 36.8 µg/mL (≈ 91.9 µM) | O=C(CCCCCCCCCCCCc1ccccc1)C1=C(O)CCC(O)C1=O (stereo not given) [OLEIFERINONE] | 9.6 µg/mL (≈ 24 µM) | 5.8 µg/mL (≈ 14.5 µM) | –
4 | – | 0.41 µg/mL (≈ 0.754 µM) | – | COc1cccc2c1C(=O)c1c(O)c3c(c(O)c1C2=O)C[C@@](O)(C(=O)CO)C[C@@H]3O[C@H]1C[C@H](N)[C@H](O)[C@H](C)O1 [DOXORUBICIN] | – | 0.39 µg/mL (≈ 0.718 µM) | –
5 | – | > 20 µg/mL | – | COc1cc(/C=C/C(=O)NCCc2ccc(O)cc2)cc(OC)c1O [TRANS-N-SINAPOYLTYRAMINE] | > 20 µg/mL | > 20 µg/mL | –
6 | – | – | – | COc1ccc(CCN(C)CCCC(C#N)(c2ccc(OC)c(OC)c2)C(C)C)cc1OC (stereo not given) | – | – | Activity (MDR [3]): 114%; Activity (MDR [4]): 138%; Activity (MDR [5]): 114%
7 | – | > 20 µg/mL | – | CC(C)CNC(=O)/C=C/CCCCc1ccc2c(c1)OCO2 [PIPERCALLOSIDINE] | > 20 µg/mL | > 20 µg/mL | –
8 | – | 0.69 µg/mL (≈ 0.808 µM) | – | CC(=O)O[C@H]1C(=O)[C@@]2(C)[C@H]([C@H](OC(=O)c3ccccc3)[C@]3(O)C[C@H](OC(=O)[C@H](O)[C@@H](NC(=O)c4ccccc4)c4ccccc4)C(C)=C1C3(C)C)[C@]1(OC(C)=O)CO[C@@H]1C[C@@H]2O [PACLITAXEL] | 0.05 µg/mL (≈ 0.0586 µM) | – | –
9 | – | > 20 µg/mL | – | COc1cc(/C=C/C(=O)NCCc2ccc(O)c(OC)c2)ccc1O | > 20 µg/mL | > 20 µg/mL | –
10 | – | – | – | C=C(C)[C@@H]1CCC(=C)[C@H](O)CCC(=C)[C@@H](O)C1 [SINUGIBBERODIOL] | – | – | Activity (MDR [6]): 120%; Activity (MDR [3]): 113%; Activity (MDR [7]): 116%; Activity (MDR [4]): 160%; Activity (MDR [8]): 100%; Activity (MDR [5]): 137%
11 | 48.8 µg/mL (≈ 107 µM) | 18.2 µg/mL (≈ 39.9 µM) | 65.2 µg/mL (≈ 143 µM) | O=C1CCCC2=C1[C@H](O)C[C@H](CCCCCCCCCCCCc1ccc3c(c1)OCO3)O2 | > 20 µg/mL | > 20 µg/mL | –
12 | – | > 20 µg/mL | – | CC1(C)C[C@H](O)C[C@@]2(C)OC(=O)C=C12 [LOLIOLIDE] | > 20 µg/mL | > 20 µg/mL | –
13 | – | > 20 µg/mL | – | COc1cc(/C=C/C(=O)NCCc2ccc(O)c(O)c2)ccc1O [N-TRANS-FERULOYLDOPAMINE] | > 20 µg/mL | > 20 µg/mL | –
